Experimental findings from ChEMBL document CHEMBL3351917, “Structure-activity relationship study of 4EGI-1, small molecule eIF4E/eIF4G protein-protein interaction inhibitors” (Eur J Med Chem, 2014) are described below.

The term Kd denotes the equilibrium constant for the complex coming apart.

Values joined by “and” are separate entries in the source; they are usually repeats but may differ in a detail not shown here. Equal entries are not always repeated. Active and inactive are the calls of the source. No cut-off for these calls is given here.

Tested on in one data set: not listed separately
In words: Retention time of the compound in 0 to 70% ACN/Water/0.1%TFA by RP-HPLC analysis. The data set is classed as physicochemical. Conditions: buffer.
The molecule `Nc1ccc(-c2csc(N/N=C(/Cc3ccccc3[N+](=O)[O-])C(=O)O)n2)cc1` came in with a Retention_time of 12.98 min.
On the same count and under the same terms, the value for `O=C(O)/C(Cc1ccccc1[N+](=O)[O-])=N\Nc1nc(-c2ccc(O)cc2)cs1` was 16.47 min.
With `Nc1ccc(-c2csc(N/N=C(\Cc3ccccc3[N+](=O)[O-])C(=O)O)n2)cc1`, the Retention_time turned out to be 11.06 min.
On the same count and under the same terms, in the case of `O=C(O)/C(Cc1ccccc1[N+](=O)[O-])=N/Nc1nc(-c2ccc(O)cc2)cs1` it was 16.48 min.
For the molecule `O=C(O)/C(Cc1ccccc1[N+](=O)[O-])=N/Nc1nc(-c2ccc(C(=O)O)cc2)cs1`, the Retention_time was 14.54 min.
`O=C(O)/C(Cc1ccccc1[N+](=O)[O-])=N\Nc1nc(-c2ccccc2)cs1` gave a Retention_time of 12.958 min.
For the molecule `O=C(O)/C(Cc1ccccc1[N+](=O)[O-])=N/Nc1nc(-c2ccccc2)cs1`, the Retention_time was 15.796 min and 16.484 min.
On the same count and under the same terms, in the case of `O=C(O)/C(Cc1ccccc1[N+](=O)[O-])=N\Nc1nc(-c2ccc(C(=O)O)cc2)cs1` it was 16.77 min.

Tested on in a further data set: not listed separately
In words: Retention time of the compound in 30 to 100% ACN/Water/0.1%TFA by RP-HPLC analysis. The data set is classed as physicochemical. Conditions: buffer. In a few lines:
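Reverse-phase HPLC, 30 to 100% ACN/water/0.1% TFA gradient in 25 min; retention times and E/Z ratios determined on the reaction mixture.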
In turn, `[N-]=[N+]=Nc1ccc(-c2csc(N/N=C(/Cc3ccccc3[N+](=O)[O-])C(=O)O)n2)cc1` displayed a Retention_time of 13.435 min.
The same measure, in the same setting: in the case of `O=C(O)/C(Cc1ccc(C(=O)O)cc1[N+](=O)[O-])=N/Nc1nc(-c2ccc(Cl)c(Cl)c2)cs1` it was 11.814 min; in that of `O=C(O)/C(Cc1ccccc1[N+](=O)[O-])=N\Nc1nc(-c2ccc(N3CCCC3)cc2)cs1` (mixture of isomers), 8.828 min.
As for `O=C(O)/C(Cc1ccccc1[N+](=O)[O-])=N/Nc1nc(-c2ccc(Br)cc2)cs1`, the Retention_time amounted to 10 min.
Same read-out and setting: the value for `O=C(O)/C(Cc1ccccc1[N+](=O)[O-])=N/Nc1nc(-c2ccc3ccccc3c2)cs1` was 11.72 min; that for `Nc1ccc(C/C(=N\Nc2nc(-c3ccc(Cl)c(Cl)c3)cs2)C(=O)O)cc1[N+](=O)[O-]` was 12.3 min.
Consider `[N-]=[N+]=Nc1ccc(-c2csc(N/N=C(\Cc3ccccc3[N+](=O)[O-])C(=O)O)n2)cc1`, for which the Retention_time was determined as 11.722 min.
Still for that read-out and setting: in the case of `Nc1ccc(C/C(=N/Nc2nc(-c3ccc(Cl)c(Cl)c3)cs2)C(=O)O)cc1` it was 5.328 min.
`O=C(O)/C(Cc1ccc(C(=O)O)cc1[N+](=O)[O-])=N\Nc1nc(-c2ccc(Cl)c(Cl)c2)cs1` registered a Retention time of 12.5 min.
As to `O=C(O)/C(Cc1ccc(Br)cc1[N+](=O)[O-])=N/Nc1nc(-c2ccc(Cl)c(Cl)c2)cs1`, the Retention_time came out at 15.542 min.
Same read-out and setting: the value for `Nc1ccc(C/C(=N/Nc2nc(-c3ccc(Cl)c(Cl)c3)cs2)C(=O)O)cc1[N+](=O)[O-]` was 15.09 min; that for `O=C(O)/C(Cc1ccccc1[N+](=O)[O-])=N\Nc1nc(-c2ccc(Br)cc2)cs1` was 12.48 min.

Tested on in the next data set: not listed separately
In words: Retention time of the compound in 0 to 100% ACN/Water/0.1%TFA by RP-HPLC analysis. In kind it is physicochemical. Conditions: buffer. The method, boiled down: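 Reverse-phase HPLC, linear gradient 0 to 100% ACN/water/0.1% TFA over 25 min; isomer retention times and ratios measured in the reaction mixture.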
`O=C(O)/C(Cc1ccc(O)cc1)=N\Nc1nc(-c2ccc(Cl)c(Cl)c2)cs1`: the Retention_time is listed as 18.74 min.
Still for that read-out and setting: in the case of `O=C(O)/C(Cc1ccccc1[N+](=O)[O-])=N\Nc1nc(-c2ccccc2)cs1` it was 16.98 min.
On the same count and under the same terms, in the case of `O=C(O)/C(Cc1ccc(O)cc1)=N/Nc1nc(-c2ccc(Cl)c(Cl)c2)cs1` it was 16.63 min.
In the case of `O=C(O)/C(Cc1ccccc1[N+](=O)[O-])=N/Nc1nc(-c2ccccc2)cs1`, the Retention_time is 15.8 min.

The target of a further data set is T1, Eukaryotic translation initiation factor 4E (Homo sapiens, UniProt P06730). In words: Binding affinity to human full length recombinant GST-tagged eIF4E expressed in Escherichia coli BL21(DE3) by intrinsic tryptophan fluorescence quenching method.
T1 sequence (P06730 whole entry): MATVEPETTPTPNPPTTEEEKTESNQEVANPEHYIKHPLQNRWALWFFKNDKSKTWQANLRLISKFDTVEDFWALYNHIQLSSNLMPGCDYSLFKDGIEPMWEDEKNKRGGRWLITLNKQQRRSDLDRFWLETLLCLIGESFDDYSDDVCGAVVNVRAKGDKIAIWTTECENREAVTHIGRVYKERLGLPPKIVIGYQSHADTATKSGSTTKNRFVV
Conditions: not given
As for `O=C(O)/C(Cc1ccccc1[N+](=O)[O-])=N\Nc1nc(-c2ccc(O)cc2)cs1`, the Kd amounted to 36.6 µM.
Same read-out and setting: in the case of `Nc1ccc(C/C(=N/Nc2nc(-c3ccc(Cl)c(Cl)c3)cs2)C(=O)O)cc1[N+](=O)[O-]` it was 5.01 µM.

Another data set has as its target T1, Eukaryotic translation initiation factor 4E. In words: Inhibition of eIF4E/eIF4G interaction in human CRL2813 cells assessed as reduction of eIF4E/eIF4G complex at 30 uM after 6 hrs by Western blotting analysis relative to control. In kind it is cell-based.
Conditions: not given
The method, boiled down:
(§1)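 CRL-2813 melanoma cells incubated 6 h with 30 µM compound or DMSO vehicle, harvested, lysed by freeze-thaw; lysate bound to m7GTP-Sepharose 1 h at 4°C, beads washed, eluted with free m7GTP; retentate resolved by SDS-PAGE and immunoblotted for eIF4E, eIF4G (monoclonal) and 4E-BP1 (polyclonal). Blots quantified; mean of three independent pull-downs, error ±S.E.M.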
On to `Nc1ccc(C/C(=N/Nc2nc(-c3ccc(Cl)c(Cl)c3)cs2)C(=O)O)cc1[N+](=O)[O-]`, for which the inhibition result was “Active”.

Tested on in another data set: not listed separately
In words: Retention time of the compound in 50 to 100% ACN/Water/0.1%TFA by RP-HPLC analysis. The data set is classed as physicochemical. Conditions: buffer. The method, boiled down:
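RP-HPLC run with a 50 to 100% ACN/water/0.1% TFA gradient over 25 min; retention times and isomer ratios taken from the reaction mixture.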
Molecule `O=C(O)/C(Cc1ccc(F)c([N+](=O)[O-])c1)=N\Nc1nc(-c2ccc(Cl)c(Cl)c2)cs1` registered a Retention_time of 8.4 min.
On the same count and under the same terms, in the case of `O=C(O)/C(Cc1ccc(C(=O)O)cc1)=N\Nc1nc(-c2ccc(Cl)c(Cl)c2)cs1` it was 8.13 min; in that of `O=C(O)/C(Cc1ccccc1[N+](=O)[O-])=N\Nc1nc(-c2ccc3ccccc3c2)cs1`, 5.899 min.
Same read-out and setting: the value for `O=C(O)/C(Cc1ccccc1[N+](=O)[O-])=N/Nc1nc(-c2ccc3ccccc3c2)cs1` was 7.27 min; that for `O=C(O)/C(Cc1ccc(F)c([N+](=O)[O-])c1)=N/Nc1nc(-c2ccc(Cl)c(Cl)c2)cs1` was 15.54 min; that for `O=C(O)/C(Cc1ccc(C(F)(F)F)cc1)=N/Nc1nc(-c2ccc(Cl)c(Cl)c2)cs1` was 10.59 min.
Still for that read-out and setting: in the case of `O=C(O)/C(Cc1ccc(O)cc1)=N\Nc1nc(-c2ccc(Cl)c(Cl)c2)cs1` it was 14.28 min; in that of `O=C(O)/C(Cc1ccc(F)cc1)=N/Nc1nc(-c2ccc(Cl)c(Cl)c2)cs1`, 7.47 min.
`O=C(O)/C(Cc1ccc(C(F)(F)F)cc1)=N\Nc1nc(-c2ccc(Cl)c(Cl)c2)cs1` came in with a Retention_time of 10.53 min.
`O=C(O)/C(Cc1ccc(F)cc1)=N\Nc1nc(-c2ccc(Cl)c(Cl)c2)cs1` showed a Retention_time of 7.92 min.
Same read-out and setting: in the case of `O=C(O)/C(Cc1ccc(C(=O)O)cc1)=N/Nc1nc(-c2ccc(Cl)c(Cl)c2)cs1` it was 5.62 min; in that of `O=C(O)/C(Cc1ccc([N+](=O)[O-])cc1)=N/Nc1nc(-c2ccc(Cl)c(Cl)c2)cs1`, 8.16 min.
Still for that read-out and setting: the value for `O=C(O)/C(Cc1ccc(Cl)c([N+](=O)[O-])c1)=N\Nc1nc(-c2ccc(Cl)c(Cl)c2)cs1` was 9.449 min.
Same read-out and setting: in the case of `O=C(O)/C(Cc1ccc(Cl)cc1)=N\Nc1nc(-c2ccc(Cl)c(Cl)c2)cs1` it was 10.09 min.
`O=C(O)/C(Cc1ccccc1)=N/Nc1nc(-c2ccc(Cl)c(Cl)c2)cs1`: the Retention_time was 8.7 min.
The molecule `O=C(O)/C(Cc1ccccc1[N+](=O)[O-])=N/Nc1nc(-c2ccc(C3CCCCC3)cc2)cs1` gave a Retention_time of 12.013 min.
Same read-out and setting: in the case of `O=C(O)/C(Cc1ccccc1[N+](=O)[O-])=N\Nc1nc(-c2ccc(C3CCCCC3)cc2)cs1` it was 11.636 min; in that of `COc1ccc(C/C(=N/Nc2nc(-c3ccc(Cl)c(Cl)c3)cs2)C(=O)O)cc1[N+](=O)[O-]`, 10.68 min.
Same read-out and setting: in the case of `O=C(O)/C(Cc1ccc(O)cc1)=N/Nc1nc(-c2ccc(Cl)c(Cl)c2)cs1` it was 14.28 min.
On to `O=C(O)/C(Cc1ccccc1[N+](=O)[O-])=N\Nc1nc(-c2ccc(Cl)c(Cl)c2)cs1`, for which the Retention_time came out at 13.69 min.
The same measure, in the same setting: the value for `O=C(O)/C(Cc1ccccc1[N+](=O)[O-])=N\Nc1nc(-c2ccc(-c3ccccc3)cc2)cs1` was 7.23 min; that for `O=C(O)/C(Cc1ccccc1[N+](=O)[O-])=N/Nc1nc(-c2ccc(Cl)c(Cl)c2)cs1` was 8.68 min.
On the same count and under the same terms, the value for `O=C(O)/C(Cc1ccc(O)c([N+](=O)[O-])c1)=N\Nc1nc(-c2ccc(Cl)c(Cl)c2)cs1` was 7.82 min.
Same read-out and setting: the value for `O=C(O)/C(Cc1ccc(Cl)c([N+](=O)[O-])c1)=N/Nc1nc(-c2ccc(Cl)c(Cl)c2)cs1` was 9.437 min; that for `O=C(O)/C(Cc1ccc(O)c([N+](=O)[O-])c1)=N/Nc1nc(-c2ccc(Cl)c(Cl)c2)cs1` was 7.82 min.
Molecule `O=C(O)/C(Cc1ccccc1[N+](=O)[O-])=N\Nc1nc(-c2ccc(N3CCOCC3)cc2)cs1` displayed a Retention_time of 12.32 min.
With `Nc1ccc(C/C(=N/Nc2nc(-c3ccc(Cl)c(Cl)c3)cs2)C(=O)O)cc1[N+](=O)[O-]`, the Retention_time was 15.08 min.
Same read-out and setting: in the case of `O=C(O)/C(Cc1ccccc1[N+](=O)[O-])=N/Nc1nc(-c2ccc(N3CCOCC3)cc2)cs1` it was 15.082 min.
Molecule `O=C(O)/C(Cc1ccccc1)=N\Nc1nc(-c2ccc(Cl)c(Cl)c2)cs1` came in with a Retention_time of 10.56 min.
On the same count and under the same terms, the value for `O=C(O)/C(Cc1ccc([N+](=O)[O-])cc1)=N\Nc1nc(-c2ccc(Cl)c(Cl)c2)cs1` was 8.01 min.
The same measure, in the same setting: the value for `O=C(O)/C(Cc1cccc([N+](=O)[O-])c1)=N\Nc1nc(-c2ccc(Cl)c(Cl)c2)cs1` was 8.36 min; that for `O=C(O)/C(Cc1cccc([N+](=O)[O-])c1)=N/Nc1nc(-c2ccc(Cl)c(Cl)c2)cs1` was 7.19 min.
The same measure, in the same setting: the value for `COc1ccc(C/C(=N\Nc2nc(-c3ccc(Cl)c(Cl)c3)cs2)C(=O)O)cc1[N+](=O)[O-]` was 8.007 min.

Another data set deals with T1, Eukaryotic translation initiation factor 4E. In words: Inhibition of eIF4E/eIF4G interaction in human CRL2813 cells assessed as increase in eIF4E/BP1 complex at 30 uM after 6 hrs by Western blotting analysis relative to control.
Conditions: not given
In kind it is cell-based. The method, boiled down:
as §1
With `Nc1ccc(C/C(=N/Nc2nc(-c3ccc(Cl)c(Cl)c3)cs2)C(=O)O)cc1[N+](=O)[O-]`, the inhibition result was “Active”.
